According to ChEMBL document CHEMBL3608301, “Phenolic Compounds from Atriplex littoralis and Their Radiation-Mitigating Activity” (J Nat Prod, 2015):

Tests used:
PBL [1] = test: Radioprotective activity in 2-Gy gamma irradiated human PBL assessed as incidence of micronuclei in binucleated cells at 3.1 uM treated for 2 to 19 hrs followed by compound washout measured after 72 hrs by cytochalasin-B-blocked micronucleus assay (reference value: 1.2 +/- 0.03); assay type: functional
Outline: (§1)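 Venous blood from five healthy male volunteers was γ-irradiated at 2 Gy (0.45 Gy/min) at room temperature and cultured. Compounds (0.8−7.4 μM final) were added 2 to 19 h after irradiation, at 37 °C. Cultures were then rinsed and moved to fresh RPMI 1640 for 72 h. Cytokinesis-block micronucleus assay: ≥1000 binucleated cells scored per sample (Countryman–Heddle criteria). Controls were non-treated irradiated cultures; one-way ANOVA with Tukey test.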

PBL [2] = test: Toxicity in 2-Gy gamma irradiated human PBL assessed as cytokinesis-block proliferation index at 0.8 uM treated for 2 to 19 hrs followed by compound washout measured after 72 hrs (reference value: 1.6 +/- 0.1); assay type: cell-based
PBL [3] = test: Toxicity in 2-Gy gamma irradiated human PBL assessed as cytokinesis-block proliferation index at 1.5 uM treated for 2 to 19 hrs followed by compound washout measured after 72 hrs (reference value: 1.6 +/- 0.1); assay type: cell-based
PBL [4] = test: Toxicity in 2-Gy gamma irradiated human PBL assessed as cytokinesis-block proliferation index at 3.1 uM treated for 2 to 19 hrs followed by compound washout measured after 72 hrs (reference value: 1.6 +/- 0.1); assay type: cell-based
PBL [5] = test: Radioprotective activity in 2-Gy gamma irradiated human PBL assessed as binucleated cells with micronuclei at 0.8 uM treated for 2 to 19 hrs followed by compound washout measured after 72 hrs by cytochalasin-B-blocked micronucleus assay (reference value: 15.5 +/- 0.6%); assay type: functional; outline: as §1
PBL [6] = test: Radioprotective activity in 2-Gy gamma irradiated human PBL assessed as binucleated cells with micronuclei at 1.5 uM treated for 2 to 19 hrs followed by compound washout measured after 72 hrs by cytochalasin-B-blocked micronucleus assay (reference value: 15.5 +/- 0.6%); assay type: functional; outline: as §1
PBL [7] = test: Radioprotective activity in 2-Gy gamma irradiated human PBL assessed as binucleated cells with micronuclei at 3.1 uM treated for 2 to 19 hrs followed by compound washout measured after 72 hrs by cytochalasin-B-blocked micronucleus assay (reference value: 15.5 +/- 0.6%); assay type: functional; outline: as §1
PBL [8] = test: Radioprotective activity in 2-Gy gamma irradiated human PBL assessed as incidence of micronuclei in 1000 binucleated cells at 0.8 uM treated for 2 to 19 hrs followed by compound washout measured after 72 hrs by cytochalasin-B-blocked micronucleus assay (reference value: 183 +/- 9.6); assay type: functional; outline: as §1
PBL [9] = test: Radioprotective activity in 2-Gy gamma irradiated human PBL assessed as incidence of micronuclei in 1000 binucleated cells at 1.5 uM treated for 2 to 19 hrs followed by compound washout measured after 72 hrs by cytochalasin-B-blocked micronucleus assay (reference value: 183 +/- 9.6); assay type: functional; outline: as §1
PBL [10] = test: Radioprotective activity in 2-Gy gamma irradiated human PBL assessed as incidence of micronuclei in 1000 binucleated cells at 3.1 uM treated for 2 to 19 hrs followed by compound washout measured after 72 hrs by cytochalasin-B-blocked micronucleus assay (reference value: 183 +/- 9.6); assay type: functional; outline: as §1
PBL [11] = test: Radioprotective activity in 2-Gy gamma irradiated human PBL assessed as frequency of micronuclei at 1.5 uM treated for 2 to 19 hrs followed by compound washout measured after 72 hrs by cytochalasin-B-blocked micronucleus assay relative to control; assay type: functional; outline: as §1
PBL [12] = test: Radioprotective activity in 2-Gy gamma irradiated human PBL assessed as frequency of micronuclei at 3.1 uM treated for 2 to 19 hrs followed by compound washout measured after 72 hrs by cytochalasin-B-blocked micronucleus assay relative to control; assay type: functional; outline: as §1
PBL [13] = test: Radioprotective activity in 2-Gy gamma irradiated human PBL assessed as incidence of micronuclei in binucleated cells at 0.8 uM treated for 2 to 19 hrs followed by compound washout measured after 72 hrs by cytochalasin-B-blocked micronucleus assay (reference value: 1.2 +/- 0.03); assay type: functional; outline: as §1
PBL [14] = test: Radioprotective activity in 2-Gy gamma irradiated human PBL assessed as incidence of micronuclei in binucleated cells at 1.5 uM treated for 2 to 19 hrs followed by compound washout measured after 72 hrs by cytochalasin-B-blocked micronucleus assay (reference value: 1.2 +/- 0.03); assay type: functional; outline: as §1
PBL [15] = test: Radioprotective activity in 2-Gy gamma irradiated human PBL assessed as frequency of micronuclei at 0.8 uM treated for 2 to 19 hrs followed by compound washout measured after 72 hrs by cytochalasin-B-blocked micronucleus assay relative to control; assay type: functional; outline: as §1

| SMILES | Activity (PBL [1]) | Activity (PBL [2]) | Activity (PBL [3]) | Activity (PBL [4]) | Activity (PBL [5]) [%] | Activity (PBL [6]) [%] | Activity (PBL [7]) [%] | Activity (PBL [8]) | Activity (PBL [9]) | Activity (PBL [10]) | Activity (PBL [11]) [%] | Activity (PBL [12]) [%] | Activity (PBL [13]) | Activity (PBL [14]) | Activity (PBL [15]) [%] |
| --- | --- | --- | --- | --- | --- | --- | --- | --- | --- | --- | --- | --- | --- | --- | --- |
| C[C@@H]1O[C@@H](O[C@H]2[C@H](Oc3c(-c4ccc(O)c(O)c4)oc4cc5c(c(O)c4c3=O)OCO5)O[C@H](CO)[C@@H](O)[C@@H]2O)[C@H](O)[C@H](O)[C@H]1O | 1.2 | 1.7 | 1.7 | 1.7 | 15.1 | 14.1 | 15.3 | 181 | 178.8 | 187 | 97.7 | 102.2 | 1.2 | 1.3 | 98.9 |
| COc1cc(-c2oc3cc4c(c(O)c3c(=O)c2O[C@@H]2O[C@H](CO)[C@@H](O)[C@H](O)[C@H]2O[C@@H]2O[C@@H](C)[C@H](O)[C@@H](O)[C@H]2O)OCO4)ccc1O | 1.2 | 1.7 | 1.7 | 1.8 | 14.4 | 14.1 | 14.3 | 172 | 170.9 | 175.3 | 93.4 | 95.8 | 1.2 | 1.2 | 94 |
| COc1cc(-c2oc3cc4c(c(O)c3c(=O)c2O[C@@H]2O[C@H](CO[C@@H]3O[C@@H](C)[C@H](O)[C@@H](O)[C@H]3O)[C@@H](O)[C@H](O)[C@H]2O)OCO4)ccc1O | 1.2 | 1.6 | 1.6 | 1.6 | 11.2 | 10.8 | 11.7 | 126.6 | 131.3 | 141.4 | 71.7 | 77.3 | 1.2 | 1.2 | 69.2 |
